Activity calls are given as the source filed them. The rule behind the calls is not given here.
Key:
LNCaP [1] = assay: Induction of apoptosis in human LNCAP cells assessed as reduction in cyclin D1 levels at 0.6 uM to 20 uM after 24 hrs by SDS-PAGE and Western blotting method; type: functional, cell-based
Summary of the method: (§1)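 LNCaP cells (RPMI 1640, 10% FBS) exposed 24 h to 0.6–20 μM, DMSO vehicle control; equal protein on SDS–PAGE, immunoblotted for fAR, Mnk1/2, peIF4E, cyclin D1 and cleaved PARP; β-actin reprobe for loading.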

MDA-MB-468 [2] = assay: Reduction in peIF4E protein expression in human MDA-MB-468 cells at 0.63 uM to 20 uM after 24 hrs by SDS-PAGE and Western blotting method; type: functional, cell-based
Summary of the method: (§2)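 MCF-7, MDA-MB-231 and MDA-MB-468 cells, kept in RPMI 1640 with 10% FBS, were exposed for 24 h to a range of concentrations, with DMSO vehicle controls. Equal protein from lysates was separated by SDS–PAGE and probed for Mnk1, Mnk2, peIF4E, eIF4E and cPARP. GAPDH reprobing served as loading control.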

MDA-MB-231 [3] = assay: Antitumor activity against human MDA-MB-231 cells xenografted in SCID mouse assessed as tumor growth at 20 mg/kg, ip dosed once daily for 5 days per week for 28 days; type: functional; conditions: route intraperitoneal, in the assay text read “athymic nude mouse” for “SCID mouse”
Summary of the method: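 Athymic nude female mice with subcutaneous MDA-MB-231 tumors (10 × 10⁶ cells; ~100 mm³ at randomization, n = 6/group) dosed ip once daily, 5 days/week for 28 days, in 40% β-cyclodextrin/ddH₂O; vehicle controls. %T/C computed as median tumor volume treated vs control at day 28 × 100. Body weight monitored.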

MDA-MB-231 [4] = assay: Antitumor activity against human MDA-MB-231 cells xenografted in nude mouse assessed as increase in Bad protein expression at 20 mg/kg, ip dosed once daily for 5 days per week for 28 days by SDS-PAGE and Western blotting method
Mus musculus = assay: Toxicity in human MDA-MB-231 cells xenografted athymic nude mouse assessed as effect on body weight at 20 mg/kg, ip dosed once daily for 5 days per week for 28 days; conditions: in vivo
MDA-MB-231 [5] = assay: Antitumor activity against human MDA-MB-231 cells xenografted in nude mouse assessed as reduction in Mnk1/2 protein expression at 20 mg/kg, ip dosed once daily for 5 days per week for 28 days by SDS-PAGE and Western blotting method
MDA-MB-231 [6] = assay: Antitumor activity against human MDA-MB-231 cells xenografted in nude mouse assessed as reduction in cyclin D1 protein expression at 20 mg/kg, ip dosed once daily for 5 days per week for 28 days by SDS-PAGE and Western blotting method
MDA-MB-231 [7] = assay: Reduction in peIF4E protein expression in human MDA-MB-231 cells at 0.63 uM to 20 uM after 24 hrs by SDS-PAGE and Western blotting method; type: functional, cell-based; summary of the method: as §2
MDA-MB-231 [8] = assay: Antitumor activity against human MDA-MB-231 cells xenografted in nude mouse assessed as reduction in Bcl2 protein expression at 20 mg/kg, ip dosed once daily for 5 days per week for 28 days by SDS-PAGE and Western blotting method
MDA-MB-468 [9] = assay: Growth inhibition of human MDA-MB-468 cells by MTT assay; type: functional
Summary of the method: (§3)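 Cells grown in RPMI 1640 with 10% FBS, plated at 2500 cells/well, treated across a dose range; growth read by MTT. GI50 taken from dose–response curves by nonlinear regression, at least three independent experiments.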

MCF7 [10] = assay: Reduction in peIF4E protein expression in human MCF7 cells at 0.63 uM to 20 uM after 24 hrs by SDS-PAGE and Western blotting method; type: functional, cell-based; summary of the method: as §2
LNCaP [11] = assay: Reduction in fAR protein expression in human LNCAP cells at 0.6 uM to 20 uM after 24 hrs by SDS-PAGE and Western blotting method; type: functional, cell-based
Summary of the method: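 LNCaP cells were treated for 24 h across 0.6–20 μM, with vehicle (DMSO) controls. Equal protein from lysates was run on SDS–PAGE and immunoblotted for fAR, Mnk1/2, peIF4E, cyclin D1 and cleaved PARP. Blots were reprobed for β-actin as loading control.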

LNCaP [12] = assay: Effect on total eIF4E protein expression in human LNCAP cells at 0.6 uM to 20 uM after 24 hrs by SDS-PAGE and Western blotting method; type: functional, cell-based
PC-3 = assay: Inhibition of cell migration of human PC3 cells at 5 uM after 24 hrs by wound healing assay; type: functional, cell-based
Summary of the method: (§4)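 Cells (5 × 10⁵ per well) grown to confluence, monolayer scratched at time zero, then exposed to 5 μM for 24 h; initial and final wounds photographed at 100×.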

LNCaP [13] = assay: Reduction in Mnk1 protein expression in human LNCAP cells at 0.6 uM to 20 uM after 24 hrs by SDS-PAGE and Western blotting method; type: functional, cell-based; summary of the method: as §1
[14] = Growth inhibition of human PC3 cells by MTT assay; type: functional; conditions: PC-3; summary of the method: as §3
MCF7 [15] = assay: Reduction in Mnk2 protein expression in human MCF7 cells at 0.63 uM to 20 uM after 24 hrs by SDS-PAGE and Western blotting method; type: functional, cell-based
Summary of the method: (§5)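 Breast cancer cells in RPMI 1640 with 10% FBS treated 24 h at indicated concentrations, DMSO vehicle control; equal protein loaded on SDS–PAGE and immunoblotted for Mnk1, Mnk2, peIF4E, eIF4E and cleaved PARP; blots reprobed for GAPDH as loading control.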

MDA-MB-231 [16] = assay: Inhibition of cell migration of human MDA-MB-231 cells at 5 uM after 24 hrs by wound healing assay; type: functional, cell-based; summary of the method: as §4
[17] = Growth inhibition of human SKBR3 cells by MTT assay; type: functional; conditions: SK-BR-3; summary of the method: as §3
[18] = Growth inhibition of human CWR22Rv1 cells by MTT assay; type: functional, CWR22R; conditions: 22Rv1; summary of the method: as §3
LNCaP [19] = assay: Growth inhibition of human LNCAP cells by MTT assay; type: functional; summary of the method: as §3
MDA-MB-231 [20] = assay: Antitumor activity against human MDA-MB-231 cells xenografted in nude mouse assessed as reduction in peIF4E protein expression at 20 mg/kg, ip dosed once daily for 5 days per week for 28 days by SDS-PAGE and Western blotting method
MDA-MB-231 [21] = assay: Reduction in Mnk1 protein expression in human MDA-MB-231 cells at 0.63 uM to 20 uM after 24 hrs by SDS-PAGE and Western blotting method; type: functional, cell-based; summary of the method: as §5
MDA-MB-468 [22] = assay: Effect on total eIF4E protein expression in human MDA-MB-468 cells at 0.63 uM to 20 uM after 24 hrs by SDS-PAGE and Western blotting method; type: functional, cell-based; summary of the method: as §5
MCF7 [23] = assay: Effect on total eIF4E protein expression in human MCF7 cells at 0.63 uM to 20 uM after 24 hrs by SDS-PAGE and Western blotting method; type: functional, cell-based; summary of the method: as §5
MDA-MB-231 [24] = assay: Reduction in Mnk2 protein expression in human MDA-MB-231 cells at 0.63 uM to 20 uM after 24 hrs by SDS-PAGE and Western blotting method; type: functional, cell-based; summary of the method: as §5

| SMILES | Activity (LNCaP [1]) | inhibition (MDA-MB-468 [2]) | T/C (MDA-MB-231 [3]) | Activity (MDA-MB-231 [4]) | Activity (Mus musculus) | Activity (MDA-MB-231 [5]) | Activity (MDA-MB-231 [6]) | inhibition (MDA-MB-231 [7]) | Activity (MDA-MB-231 [8]) | GI50 (MDA-MB-468 [9]) | inhibition (MCF7 [10]) | inhibition (LNCaP [11]) | Activity (LNCaP [12]) | inhibition (PC-3) | inhibition (LNCaP [13]) | GI50 [14] | inhibition (MCF7 [15]) | inhibition (MDA-MB-231 [16]) | GI50 [17] | GI50 [18] | further results |
| --- | --- | --- | --- | --- | --- | --- | --- | --- | --- | --- | --- | --- | --- | --- | --- | --- | --- | --- | --- | --- | --- |
| CC1=C(/C=C/C(C)=C/C=C/C(C)=C\C(=O)NCc2ccc(O)cc2)C(C)(C)CCC1n1ccnc1 (configuration not stated) | Active | Dose-dependent effect | 14.6% | Active | Non-toxic | Active | Active | Dose-dependent effect | Active | 2700 nM | Dose-dependent effect | Dose-dependent effect | inactive | Active | Dose-dependent effect | 3540 nM | Dose-dependent effect | Active | 2450 nM | 1860 nM | GI50 (LNCaP [19]): 1690 nM; Activity (MDA-MB-231 [20]): Active; inhibition (MDA-MB-231 [21]): Dose-dependent effect; Activity (MDA-MB-468 [22]): inactive; Activity (MCF7 [23]): inactive; inhibition (MDA-MB-231 [24]): Dose-dependent effect |
| CC1=C(/C=C/C(C)=C/C=C/C(C)=C\C(=O)Nc2cccc(F)c2)C(C)(C)CCC1n1ccnc1 (configuration not stated) | Active | Dose-dependent effect | 14.6% | Active | Non-toxic | Active | Active | Dose-dependent effect | Active | 6760 nM | Dose-dependent effect | Dose-dependent effect | inactive | Active | Dose-dependent effect | 5620 nM | Dose-dependent effect | Active | 17000 nM | 2040 nM | GI50 (LNCaP [19]): 2690 nM; Activity (MDA-MB-231 [20]): Active; inhibition (MDA-MB-231 [21]): Dose-dependent effect; Activity (MDA-MB-468 [22]): inactive; Activity (MCF7 [23]): inactive; inhibition (MDA-MB-231 [24]): Dose-dependent effect |
